Results from ChEMBL document CHEMBL4715736, “Identification of anticancer agents based on the thieno[2,3-b]pyridine and 1H-pyrazole molecular scaffolds” (2016).

Experiments:
Type in all cases: functional
KM12 = assay: Growth inhibition of human KM12 cells assessed as cell growth at 0.01 uM incubated for 48 hrs by sulforhodamine B assay relative to control; conditions: read-out: Activity
A549 = assay: Growth inhibition of human A549/ATCC cells incubated for 48 hrs by sulforhodamine B assay; conditions: for CC50: read-out: LC50 (the source's name)
Summary of the method: (§1)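 NCI Developmental Therapeutics Program NCI60 panel. Compounds that were active in the 10 µM one-dose screen went on to dose–response testing. Growth at each concentration is expressed relative to untreated control (100%). GI50 (concentration giving 50% of maximal inhibition of proliferation) and TGI (concentration giving total growth inhibition) were derived from the curves.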

U-251 = assay: Growth inhibition of human U-251 cells assessed as cell growth at 1 uM incubated for 48 hrs by sulforhodamine B assay relative to control; conditions: read-out: Activity
SR = assay: Growth inhibition of human SR cells assessed as cell growth at 0.01 uM incubated for 48 hrs by sulforhodamine B assay relative to control; conditions: read-out: Activity
HOP-92 [1] = assay: Growth inhibition of human HOP-92 cells assessed as cell growth at 0.01 uM incubated for 48 hrs by sulforhodamine B assay relative to control; conditions: read-out: Activity
T47D = assay: Growth inhibition of human T47D cells incubated for 48 hrs by sulforhodamine B assay; conditions: for CC50: read-out: LC50 (the source's name)
Summary of the method: (§2)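 NCI DTP 60-line human tumour panel. Dose-response curves were run only for ligands active in the initial 10 µM screen. GI50 (concentration giving 50% of maximal inhibition of proliferation) and TGI (concentration giving total growth inhibition) were derived from these curves.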

Malme-3M = assay: Growth inhibition of human Malme-3M cells assessed as cell growth at 100 uM incubated for 48 hrs by sulforhodamine B assay relative to control; conditions: read-out: Activity
SF-295 = assay: Growth inhibition of human SF-295 cells assessed as cell growth at 100 uM incubated for 48 hrs by sulforhodamine B assay relative to control; conditions: read-out: Activity
786-0 = assay: Growth inhibition of human 786-0 cells assessed as cell growth at 100 uM incubated for 48 hrs by sulforhodamine B assay relative to control; conditions: read-out: Activity
OVCAR-4 [2] = assay: Growth inhibition of human OVCAR-4 cells incubated for 48 hrs by sulforhodamine B assay; conditions: for CC50: read-out: LC50 (the source's name); summary of the method: as §2
BT-549 [3] = assay: Growth inhibition of human BT-549 cells incubated for 48 hrs by sulforhodamine B assay; conditions: for CC50: read-out: LC50 (the source's name); summary of the method: as §1
CAKI-1 = assay: Growth inhibition of human CAKI-1 cells assessed as cell growth at 1 uM incubated for 48 hrs by sulforhodamine B assay relative to control; conditions: read-out: Activity; summary of the method: as §1
SF-539 = assay: Growth inhibition of human SF-539 cells assessed as cell growth at 0.01 uM incubated for 48 hrs by sulforhodamine B assay relative to control; conditions: read-out: Activity
TK-10 = assay: Growth inhibition of human TK-10 cells incubated for 48 hrs by sulforhodamine B assay; conditions: for CC50: read-out: LC50 (the source's name); summary of the method: as §2
OVCAR-4 [4] = assay: Growth inhibition of human OVCAR-4 cells assessed as cell growth at 0.01 uM incubated for 48 hrs by sulforhodamine B assay relative to control; conditions: read-out: Activity
IGROV-1 = assay: Growth inhibition of human IGROV-1 cells assessed as cell growth at 1 uM incubated for 48 hrs by sulforhodamine B assay relative to control; conditions: read-out: Activity
SNB-19 = assay: Growth inhibition of human SNB-19 cells assessed as cell growth at 0.01 uM incubated for 48 hrs by sulforhodamine B assay relative to control; conditions: read-out: Activity
BT-549 [5] = assay: Growth inhibition of human BT-549 cells assessed as cell growth at 0.1 uM incubated for 48 hrs by sulforhodamine B assay relative to control; conditions: read-out: Activity
NCI/ADR-RES = assay: Growth inhibition of human NCI/ADR-RES cells incubated for 48 hrs by sulforhodamine B assay; conditions: for CC50: read-out: LC50 (the source's name)
Summary of the method: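 NCI60 panel at the NCI Developmental Therapeutics Program. Only compounds active in the 10 µM screen went to dose-response testing. GI50, the concentration giving 50% of maximal inhibition of proliferation, and TGI, the concentration giving total growth inhibition, were derived from the dose-response curves.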

CCRF-CEM = assay: Growth inhibition of human CCRF-CEM cells assessed as cell growth at 0.01 uM incubated for 48 hrs by sulforhodamine B assay relative to control; conditions: read-out: Activity; summary of the method: as §1
HOP-92 [6] = assay: Growth inhibition of human HOP-92 cells assessed as cell growth at 1 uM incubated for 48 hrs by sulforhodamine B assay relative to control; conditions: read-out: Activity
OVCAR-5 = assay: Growth inhibition of human OVCAR-5 cells assessed as cell growth at 1 uM incubated for 48 hrs by sulforhodamine B assay relative to control; conditions: read-out: Activity
RPMI-8226 = assay: Growth inhibition of human RPMI-8226 cells assessed as cell growth at 1 uM incubated for 48 hrs by sulforhodamine B assay relative to control; conditions: read-out: Activity
HT-29 [7] = assay: Growth inhibition of human HT-29 cells assessed as cell growth at 0.1 uM incubated for 48 hrs by sulforhodamine B assay relative to control; conditions: read-out: Activity
M14 = assay: Growth inhibition of human M14 cells assessed as cell growth at 1 uM incubated for 48 hrs by sulforhodamine B assay relative to control; conditions: read-out: Activity
MCF7 = assay: Growth inhibition of human MCF7 cells assessed as cell growth at 100 uM incubated for 48 hrs by sulforhodamine B assay relative to control; conditions: read-out: Activity
HCC 2998 = assay: Growth inhibition of human HCC 2998 cells incubated for 48 hrs by sulforhodamine B assay; conditions: for CC50: read-out: LC50 (the source's name)
BT-549 [8] = assay: Growth inhibition of human BT-549 cells assessed as cell growth at 0.01 uM incubated for 48 hrs by sulforhodamine B assay relative to control; conditions: read-out: Activity
A498 = assay: Growth inhibition of human A498 cells assessed as cell growth at 1 uM incubated for 48 hrs by sulforhodamine B assay relative to control; conditions: read-out: Activity; summary of the method: as §1
SW-620 = assay: Growth inhibition of human SW-620 cells assessed as cell growth at 1 uM incubated for 48 hrs by sulforhodamine B assay relative to control; conditions: read-out: Activity
NCI-H226 = assay: Growth inhibition of human NCI-H226 cells assessed as cell growth at 100 uM incubated for 48 hrs by sulforhodamine B assay relative to control; conditions: read-out: Activity
HT-29 [9] = assay: Growth inhibition of human HT-29 cells assessed as cell growth at 1 uM incubated for 48 hrs by sulforhodamine B assay relative to control; conditions: read-out: Activity

With `CCc1ccccc1NC(=O)c1sc2nc3c(cc2c1N)C(=O)CCC3` the growth at 0.01 µM (KM12) was 100%, the GI50 (A549) was 595 nM and the TGI (A549) was over 100 µM. The CC50 (A549) was over 100 µM, the growth at 1 µM (U-251) was 33% and the growth at 0.01 µM (SR) was 100%. It also gave a growth at 0.01 µM (HOP-92 [1]) of 87%, a GI50 (T47D) of 431 nM and a TGI (T47D) of at least 100 µM. It also gave a CC50 (T47D) of over 100 µM, a growth at 100 µM (Malme-3M) of -5% and a growth at 100 µM (SF-295) of -2%. It also gave a growth at 100 µM (786-0) of -17%, a GI50 (OVCAR-4 [2]) of 31.5 nM and a TGI (OVCAR-4 [2]) of over 100 µM. For the same compound, the CC50 (OVCAR-4 [2]) was over 100 µM, the GI50 (BT-549 [3]) was 27.4 µM and the TGI (BT-549 [3]) was over 100 µM. It also gave a CC50 (BT-549 [3]) of over 100 µM, a growth at 1 µM (CAKI-1) of 33% and a growth at 0.01 µM (SF-539) of 92%. The GI50 (TK-10) was 23.2 µM, the TGI (TK-10) was over 100 µM and the CC50 (TK-10) was over 100 µM. It also gave a growth at 0.01 µM (OVCAR-4 [4]) of 89%, a growth at 1 µM (IGROV-1) of 62% and a growth at 0.01 µM (SNB-19) of 91%. For the same compound, the growth at 0.1 µM (BT-549 [5]) was 101%, the GI50 (NCI/ADR-RES) was 367 nM and the TGI (NCI/ADR-RES) was 39.2 µM. It also gave a CC50 (NCI/ADR-RES) of over 100 µM, a growth at 0.01 µM (CCRF-CEM) of 96% and a growth at 1 µM (HOP-92 [6]) of 35%. The growth at 1 µM (OVCAR-5) was 50%, the growth at 1 µM (RPMI-8226) was 41% and the growth at 0.1 µM (HT-29 [7]) was 100%. It also gave a growth at 1 µM (M14) of 17%, a growth at 100 µM (MCF7) of 9% and a GI50 (HCC 2998) of 1430 nM. The TGI (HCC 2998) was over 100 µM, the CC50 (HCC 2998) was over 100 µM and the growth at 0.01 µM (BT-549 [8]) was 104%. It also gave a growth at 1 µM (A498) of -14%, a growth at 1 µM (SW-620) of 18% and a growth at 100 µM (NCI-H226) of 18%. It also gave a growth at 1 µM (HT-29 [9]) of 13%.
`Cc1ccc(NC(=O)c2sc3nc4c(cc3c2N)C(=O)CCC4)cc1C` gave a growth at 0.01 µM (KM12) of 98%, a GI50 (A549) of 673 nM and a TGI (A549) of over 100 µM. It also gave a CC50 (A549) of over 100 µM, a growth at 1 µM (U-251) of 42% and a growth at 0.01 µM (SR) of 106%. For the same compound, the growth at 0.01 µM (HOP-92 [1]) was 87%, the GI50 (T47D) was 444 nM and the TGI (T47D) was at least 100 µM. For the same compound, the CC50 (T47D) was over 100 µM, the growth at 100 µM (Malme-3M) was 28% and the growth at 100 µM (SF-295) was 12%. The growth at 100 µM (786-0) was 20%, the GI50 (OVCAR-4 [2]) was 20.1 nM and the TGI (OVCAR-4 [2]) was over 100 µM. For the same compound, the CC50 (OVCAR-4 [2]) was over 100 µM, the TGI (BT-549 [3]) was over 100 µM and the CC50 (BT-549 [3]) was over 100 µM. For the same compound, the growth at 1 µM (CAKI-1) was 41%, the growth at 0.01 µM (SF-539) was 97% and the TGI (TK-10) was over 100 µM. It also gave a CC50 (TK-10) of over 100 µM, a growth at 0.01 µM (OVCAR-4 [4]) of 94% and a growth at 1 µM (IGROV-1) of 51%. The growth at 0.01 µM (SNB-19) was 91%, the growth at 0.1 µM (BT-549 [5]) was 108% and the GI50 (NCI/ADR-RES) was 658 nM. For the same compound, the TGI (NCI/ADR-RES) was over 100 µM, the CC50 (NCI/ADR-RES) was over 100 µM and the growth at 0.01 µM (CCRF-CEM) was 94%. For the same compound, the growth at 1 µM (HOP-92 [6]) was 29%, the growth at 1 µM (OVCAR-5) was 66% and the growth at 1 µM (RPMI-8226) was 57%. The growth at 0.1 µM (HT-29 [7]) was 104%, the growth at 1 µM (M14) was 22% and the growth at 100 µM (MCF7) was 8%. It also gave a GI50 (HCC 2998) of 1400 nM, a TGI (HCC 2998) of over 100 µM and a CC50 (HCC 2998) of over 100 µM. It also gave a growth at 0.01 µM (BT-549 [8]) of 107%, a growth at 1 µM (A498) of -17% and a growth at 1 µM (SW-620) of 19%. For the same compound, the growth at 100 µM (NCI-H226) was 36% and the growth at 1 µM (HT-29 [9]) was 14%.
